Values after ≈ are worked out from the molar mass of the structure shown. Active and inactive are the calls of the source. No cut-off for these calls is given here.
Key:
Moraxella catarrhalis [1] = experiment: Antibacterial activity against beta-lactamase producing Moraxella catarrhalis isolate 6 at 10 ug/disc after overnight incubation by disc diffusion assay in presence of 1 mol equiv of glutathione; format: functional; conditions: for zone of inhibition at 10 µg/disc: read-out: IZ
Moraxella catarrhalis [2] = experiment: Antibacterial activity against beta-lactamase producing Moraxella catarrhalis isolate 5 at 10 ug/disc after overnight incubation by disc diffusion assay; format: functional; conditions: for zone of inhibition at 10 µg/disc: read-out: IZ
Outline: (§1)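 Isolates were held at −80 °C. Five colonies were suspended in Mueller-Hinton broth to a 0.5 McFarland density and swabbed onto MH agar. Discs carried 10 μg compound, applied in methanol and dried at room temperature. Plates were incubated overnight at 37 °C, and the zone of inhibition was measured in mm from the disc edge. Controls were methanol-only and penicillin discs. Run blinded, in triplicate.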

Enterococcus faecalis [3] = experiment: Antibacterial activity against non-beta-lactamase producing Enterococcus faecalis ATCC 29212 at 10 ug/disc after overnight incubation by disc diffusion assay; format: functional, organism-based; outline: as §1
Moraxella catarrhalis [4] = experiment: Antibacterial activity against beta-lactamase producing Moraxella catarrhalis isolate 3 at 500 ug/ml after overnight incubation by disc diffusion assay; format: functional, organism-based
Moraxella catarrhalis [5] = experiment: Antibacterial activity against beta-lactamase producing Moraxella catarrhalis isolate 2 at 10 ug/disc after overnight incubation by disc diffusion assay in presence of 1 mol equiv of glutathione; format: functional; conditions: for zone of inhibition at 10 µg/disc: read-out: IZ
Pseudomonas aeruginosa [6] = experiment: Antibacterial activity against non-beta-lactamase producing Pseudomonas aeruginosa ATCC 27853 at 10 ug/disc after overnight incubation by disc diffusion assay; format: functional, organism-based; outline: as §1
Moraxella catarrhalis [7] = experiment: Antibacterial activity against beta-lactamase producing Moraxella catarrhalis isolate 5 at 500 ug/ml after overnight incubation by disc diffusion assay; format: functional, organism-based
Moraxella catarrhalis [8] = experiment: Antibacterial activity against beta-lactamase producing Moraxella catarrhalis isolate 2 at 10 ug/disc after overnight incubation by disc diffusion assay; format: functional; conditions: for zone of inhibition at 10 µg/disc: read-out: IZ; outline: as §1
Moraxella catarrhalis [9] = experiment: Antibacterial activity against beta-lactamase producing Moraxella catarrhalis isolate 1 at 10 ug/disc after overnight incubation by disc diffusion assay; format: functional; outline: as §1
Moraxella catarrhalis [10] = experiment: Antibacterial activity against beta-lactamase producing Moraxella catarrhalis isolate 6 at 10 ug/disc after overnight incubation by disc diffusion assay; format: functional; conditions: for zone of inhibition at 10 µg/disc: read-out: IZ; outline: as §1
Moraxella catarrhalis [11] = experiment: Antibacterial activity against beta-lactamase producing Moraxella catarrhalis isolate 5 at 10 ug/disc after overnight incubation by disc diffusion assay in presence of 1 mol equiv of glutathione; format: functional; conditions: for zone of inhibition at 10 µg/disc: read-out: IZ
Moraxella catarrhalis [12] = experiment: Antibacterial activity against beta-lactamase producing Moraxella catarrhalis isolate 2 at 500 ug/ml after overnight incubation by disc diffusion assay; format: functional, organism-based
Moraxella catarrhalis [13] = experiment: Antibacterial activity against beta-lactamase producing Moraxella catarrhalis isolate 1 at 10 ug/disc after overnight incubation by disc diffusion assay in presence of 1 mol equiv of glutathione; format: functional
Moraxella catarrhalis [14] = experiment: Antibacterial activity against beta-lactamase producing Moraxella catarrhalis isolate 4 at 10 ug/disc after overnight incubation by disc diffusion assay; format: functional; conditions: for zone of inhibition at 10 µg/disc: read-out: IZ; outline: as §1
Pseudomonas aeruginosa [15] = experiment: Antibacterial activity against non-beta-lactamase producing Pseudomonas aeruginosa ATCC 27853 after 48 hrs by microdilution broth method; format: functional, organism-based
Outline: (§2)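 Broth microdilution followed CLSI guidelines. Compound was dissolved in 95% ethanol, diluted at least 10-fold into Mueller-Hinton broth, then serially two-fold diluted from 500 to 15.6 μg/mL. Actively growing culture was added at 5 × 10^5 cells/mL. Plates ran 48 h at 37 °C, scored for visible growth at 24 and 48 h. MIC was the lowest concentration without growth. For MBC, 10 μL from each clear well was plated on MH agar. Controls were ethanol and penicillin. Triplicate.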

Moraxella catarrhalis [16] = experiment: Antibacterial activity against beta-lactamase producing Moraxella catarrhalis isolate 3 at 10 ug/disc after overnight incubation by disc diffusion assay; format: functional; conditions: for zone of inhibition at 10 µg/disc: read-out: IZ; outline: as §1
Staphylococcus aureus [17] = experiment: Antibacterial activity against non-beta-lactamase producing Staphylococcus aureus ATCC 25923 at 10 ug/disc after overnight incubation by disc diffusion assay; format: functional, organism-based; outline: as §1
Moraxella catarrhalis [18] = experiment: Antibacterial activity against beta-lactamase producing Moraxella catarrhalis isolate 6 at 500 ug/ml after overnight incubation by disc diffusion assay; format: functional, organism-based
Moraxella catarrhalis [19] = experiment: Antibacterial activity against beta-lactamase producing Moraxella catarrhalis isolate 3 at 10 ug/disc after overnight incubation by disc diffusion assay in presence of 1 mol equiv of glutathione; format: functional; conditions: for zone of inhibition at 10 µg/disc: read-out: IZ
Escherichia coli [20] = experiment: Antibacterial activity against non-beta-lactamase producing Escherichia coli ATCC 25922 after 48 hrs by microdilution broth method; format: functional, organism-based; outline: as §2
Moraxella catarrhalis [21] = experiment: Antibacterial activity against beta-lactamase producing Moraxella catarrhalis isolate 4 at 10 ug/disc after overnight incubation by disc diffusion assay in presence of 1 mol equiv of glutathione; format: functional; conditions: for zone of inhibition at 10 µg/disc: read-out: IZ
[22] = test system: Mycobacterium tuberculosis; experiment: Antimycobacterial activity against wild type Mycobacterium tuberculosis H37Rv at 200 ug/ml by Alamar blue assay; format: functional, organism-based
Enterococcus faecalis [23] = experiment: Antibacterial activity against non-beta-lactamase producing Enterococcus faecalis ATCC 29212 after 48 hrs by microdilution broth method; format: functional, organism-based; outline: as §2
Staphylococcus aureus [24] = experiment: Antibacterial activity against non-beta-lactamase producing Staphylococcus aureus ATCC 25923 after 48 hrs by microdilution broth method; format: functional, organism-based; outline: as §2
Escherichia coli [25] = experiment: Antibacterial activity against non-beta-lactamase producing Escherichia coli ATCC 25922 at 10 ug/disc after overnight incubation by disc diffusion assay; format: functional, organism-based; outline: as §1
Moraxella catarrhalis [26] = experiment: Antibacterial activity against beta-lactamase producing Moraxella catarrhalis isolate 4 at 500 ug/ml after overnight incubation by disc diffusion assay; format: functional, organism-based
Moraxella catarrhalis [27] = experiment: Antibacterial activity against beta-lactamase producing Moraxella catarrhalis isolate 6 after 48 hrs incubation by microdilution broth method; format: functional; conditions: isolate 6, 48 h; outline: as §2
Moraxella catarrhalis [28] = experiment: Antibacterial activity against beta-lactamase producing Moraxella catarrhalis isolate 4 after 48 hrs incubation by microdilution broth method; format: functional; conditions: isolate 4, 48 h; outline: as §2
Moraxella catarrhalis [29] = experiment: Antibacterial activity against beta-lactamase producing Moraxella catarrhalis isolate 3 after 48 hrs incubation by microdilution broth method; format: functional; conditions: isolate 3, 48 h; outline: as §2
Moraxella catarrhalis [30] = experiment: Antibacterial activity against beta-lactamase producing Moraxella catarrhalis isolate 2 after 48 hrs incubation by microdilution broth method; format: functional; conditions: isolate 2, 48 h; outline: as §2
Moraxella catarrhalis [31] = experiment: Antibacterial activity against beta-lactamase producing Moraxella catarrhalis isolate 5 after 48 hrs incubation by microdilution broth method; format: functional; conditions: isolate 5, 48 h; outline: as §2
[32] = test system: Mycobacterium tuberculosis; experiment: Antimycobacterial activity against wild type Mycobacterium tuberculosis H37Rv by Alamar blue assay; format: functional
Moraxella catarrhalis [33] = experiment: Antibacterial activity against beta-lactamase producing Moraxella catarrhalis isolate 1 after 48 hrs incubation by microdilution broth method; format: functional; conditions: isolate 1, 48 h; outline: as §2

Row | Structure (SMILES) | Activity (Enterococcus faecalis [3]) | Activity (Pseudomonas aeruginosa [6]) | inhibition zone (IZ) (Moraxella catarrhalis [9]) | inhibition zone (IZ) (Moraxella catarrhalis [13]) | zone of inhibition at 10 µg/disc (Moraxella catarrhalis [14]) [mm] | Activity (Pseudomonas aeruginosa [15]) | inhibition zone (IZ) (Moraxella catarrhalis [16]) | Activity (Staphylococcus aureus [17]) | Activity (Escherichia coli [20]) | zone of inhibition at 10 µg/disc (Moraxella catarrhalis [21]) [mm] | Activity (Enterococcus faecalis [23]) | Activity (Staphylococcus aureus [24]) | Activity (Escherichia coli [25]) | MBC (Moraxella catarrhalis [27]) [µg/mL] | MBC (Moraxella catarrhalis [28]) [µg/mL] | MBC (Moraxella catarrhalis [29]) [µg/mL] | MBC (Moraxella catarrhalis [30]) [µg/mL] | MBC (Moraxella catarrhalis [31]) [µg/mL] | MBC [32] [µg/mL] | MBC (Moraxella catarrhalis [33]) [µg/mL] | further results
1 | Nc1ccc(SC2CC(=O)N2S(=O)(=O)O)cc1 (racemic) | inactive | inactive | inactive | inactive | 8 | inactive | inactive | inactive | inactive | 8 | inactive | inactive | inactive | – | – | – | – | – | – | – | inhibition zone (IZ) (Moraxella catarrhalis [1]): inactive; inhibition zone (IZ) (Moraxella catarrhalis [2]): inactive; antibacterial activity (active/not active) (Moraxella catarrhalis [4]): Active; inhibition zone (IZ) (Moraxella catarrhalis [5]): inactive; antibacterial activity (active/not active) (Moraxella catarrhalis [7]): Active; inhibition zone (IZ) (Moraxella catarrhalis [8]): inactive; inhibition zone (IZ) (Moraxella catarrhalis [10]): inactive; inhibition zone (IZ) (Moraxella catarrhalis [11]): inactive; antibacterial activity (active/not active) (Moraxella catarrhalis [12]): Active; antibacterial activity (active/not active) (Moraxella catarrhalis [18]): Active; inhibition zone (IZ) (Moraxella catarrhalis [19]): inactive; antimycobacterial activity (active/not active) [22]: Active; antibacterial activity (active/not active) (Moraxella catarrhalis [26]): Active
2 | O=C1CC(Sc2ccc(O)cc2)N1 (racemic) | inactive | inactive | – | – | – | inactive | – | inactive | inactive | – | inactive | inactive | inactive | < 15.6 | < 15.6 | < 15.6 | < 15.6 | < 15.6 | > 200 | > 500 | –
3 | CC(=O)SC1CC(=O)N1S(=O)(=O)O (racemic) | inactive | inactive | inactive | inactive | 12 | inactive | – | inactive | inactive | 14 | inactive | inactive | inactive | – | – | – | – | – | – | – | zone of inhibition at 10 µg/disc (Moraxella catarrhalis [1]): 12 mm; zone of inhibition at 10 µg/disc (Moraxella catarrhalis [2]): 17 mm; zone of inhibition at 10 µg/disc (Moraxella catarrhalis [5]): 11 mm; zone of inhibition at 10 µg/disc (Moraxella catarrhalis [8]): 12 mm; zone of inhibition at 10 µg/disc (Moraxella catarrhalis [10]): 11 mm; zone of inhibition at 10 µg/disc (Moraxella catarrhalis [11]): 18 mm; zone of inhibition at 10 µg/disc (Moraxella catarrhalis [16]): 17 mm; zone of inhibition at 10 µg/disc (Moraxella catarrhalis [19]): 12 mm
4 | CC(=O)SC1CC(=O)N1 (racemic) | inactive | inactive | – | – | 26 | inactive | – | inactive | inactive | 22 | inactive | inactive | inactive | – | – | – | – | – | – | – | zone of inhibition at 10 µg/disc (Moraxella catarrhalis [1]): 19 mm; zone of inhibition at 10 µg/disc (Moraxella catarrhalis [2]): 28 mm; zone of inhibition at 10 µg/disc (Moraxella catarrhalis [5]): 19 mm; zone of inhibition at 10 µg/disc (Moraxella catarrhalis [8]): 20 mm; zone of inhibition at 10 µg/disc (Moraxella catarrhalis [9]; read-out: IZ): 19 mm; zone of inhibition at 10 µg/disc (Moraxella catarrhalis [10]): 20 mm; zone of inhibition at 10 µg/disc (Moraxella catarrhalis [11]): 24 mm; zone of inhibition at 10 µg/disc (Moraxella catarrhalis [13]; read-out: IZ): 16 mm; zone of inhibition at 10 µg/disc (Moraxella catarrhalis [16]): 24 mm; zone of inhibition at 10 µg/disc (Moraxella catarrhalis [19]): 19 mm
5 | O=C1CC(Sc2cccs2)N1 (racemic) | inactive | inactive | inactive | – | – | inactive | inactive | inactive | inactive | – | inactive | inactive | inactive | > 500 | 500 (≈ 2700 µM) | 500 (≈ 2700 µM) | > 500 | 500 (≈ 2700 µM) | 100 (≈ 540 µM) | > 500 | inhibition zone (IZ) (Moraxella catarrhalis [2]): inactive; inhibition zone (IZ) (Moraxella catarrhalis [8]): inactive; inhibition zone (IZ) (Moraxella catarrhalis [14]): inactive
6 | CCC(C=O)(CC)SSC(CC)(CC)C1C(OC)C(=O)N1CC(=O)OC (racemic) | inactive | inactive | inactive | inactive | – | inactive | inactive | inactive | inactive | – | inactive | inactive | inactive | < 15.6 | < 15.6 | < 15.6 | > 500 | < 15.6 | 200 (≈ 493 µM) | > 500 | inhibition zone (IZ) (Moraxella catarrhalis [1]): inactive; zone of inhibition at 10 µg/disc (Moraxella catarrhalis [2]): 7 mm; zone of inhibition at 10 µg/disc (Moraxella catarrhalis [5]): 7 mm; zone of inhibition at 10 µg/disc (Moraxella catarrhalis [8]): 10 mm; inhibition zone (IZ) (Moraxella catarrhalis [10]): inactive; zone of inhibition at 10 µg/disc (Moraxella catarrhalis [11]): 7 mm; inhibition zone (IZ) (Moraxella catarrhalis [14]): inactive; inhibition zone (IZ) (Moraxella catarrhalis [19]): inactive; inhibition zone (IZ) (Moraxella catarrhalis [21]): inactive

Reference: ChEMBL document CHEMBL1914320, “C4-alkylthiols with activity against Moraxella catarrhalis and Mycobacterium tuberculosis” (Bioorg Med Chem, 2011)
